# Measured values of several laboratories.
# Each line is one published result; the experiments were not run side by side.
# Oprm1: Mu-type opioid receptor (Oprm1, Mus musculus, UniProt P42866)
# PFF0160c: Dihydroorotate dehydrogenase (quinone), mitochondrial (PFF0160c, Plasmodium falciparum, UniProt Q08210)
# SIGMAR1: Sigma non-opioid intracellular receptor 1 (SIGMAR1, Homo sapiens, UniProt Q99720)
# Nectin-4: Nectin-4 (Homo sapiens, UniProt Q96NY8)
Structure (SMILES),target,observed,action,technique,quantity,value
O=C(N[C@H]1C=C[C@@]2(O)[C@H]3Cc4ccc(O)c5c4[C@@]2(CCN3CC2CC2)[C@H]1O5)c1c[nH]c2cccnc12,Oprm1,ligand displacement,,radioligand,Ki,0.00056 µM
Cc1cc(Nc2ccc3c(c2)CCC3)n2ncnc2n1,PFF0160c,enzyme activity,inhibitor,absorbance,IC50,0.695 µM
COc1cc2nc(N3CCCN(C)CC3)nc(NC3CCN(Cc4ccccc4)CC3)c2cc1OC,SIGMAR1,ligand displacement,,radioligand,Ki,> 10 µM
CCCC[C@@H]1NC(=O)[C@H](Cc2ccc(O)cc2)NC(=O)[C@@H]2CCCN2C(=O)[C@H](CC(=O)O)NC(=O)[C@H](C)NC(=O)[C@H](Cc2ccccc2)NC(=O)[C@@H]2CSCCC(=O)N3CN(CN(C3)C(=O)CCSC[C@H](NC(C)=O)C(=O)N[C@@H](CC(C)(C)C)C(=O)N3CCC[C@H]3C(=O)N[C@@H](CCC(=O)O)C(=O)N[C@H](CCCCNC(=O)CCc3cn(CCOCCOCCOCCOCCOCCC(=O)N[C@H]4CSCCC(=O)N5CN6CN(C5)C(=O)CCSC[C@H](NC(=O)[C@@H](CC(=O)O)NC(=O)[C@H](Cc5cccc7ccccc57)NC(=O)[C@@H]5CCCN5C4=O)C(=O)N[C@@H](CCSC)C(=O)N[C@@H](CCCCNC(=N)N)C(=O)N[C@@H](CC(=O)O)C(=O)N[C@@H](Cc4c[nH]c5ccccc45)C(=O)N[C@@H](CO)C(=O)N[C@@H]([C@@H](C)O)C(=O)N4CCC[C@H]4C(=O)N4C[C@H](O)C[C@H]4C(=O)N[C@@H](Cc4c[nH]c5ccccc45)C(=O)N[C@H](C(N)=O)CSCCC6=O)nn3)C(=O)N3CCC[C@H]3C(=O)N[C@@H](Cc3ccc(O)cc3)C(=O)N2)C(=O)CCSCCNC1=O,Nectin-4,binding,,SPR,Kd,0.0016 µM
CCCCOc1ccccc1C(=O)NCc1csc(-c2ccccc2)n1,PFF0160c,enzyme activity,inhibitor,absorbance,IC50,0.421 µM
COC(=O)C1(c2ccc(C)cc2)CC1CN1CCC(O)(c2ccccc2)CC1 (stereo not shown),SIGMAR1,ligand displacement,,radioligand,Ki,0.0187 µM
CCCC[C@@H]1NC(=O)[C@H](Cc2ccc(O)cc2)NC(=O)[C@@H]2CCCN2C(=O)[C@H](CC(N)=O)NC(=O)[C@H](C)NC(=O)[C@H](Cc2ccccc2)NC(=O)[C@@H]2CSCCC(=O)N3CN(CN(C3)C(=O)CCSC[C@H](NC(C)=O)C(=O)N[C@@H](CC(C)(C)C)C(=O)N3CCC[C@H]3C(=O)N[C@@H](CCC(=O)O)C(=O)N[C@H](CCCCNC(=O)CCc3cn(CCOCCOCCOCCN(CCOCCOCCOCCC(=O)N[C@H]4CSCCC(=O)N5CN6CN(C5)C(=O)CCSC[C@H](NC(=O)[C@@H](CC(=O)O)NC(=O)[C@H](Cc5cccc7ccccc57)NC(=O)[C@@H]5CCCN5C4=O)C(=O)N[C@@H](CCSC)C(=O)N[C@@H](CCCCNC(=N)N)C(=O)N[C@@H](CC(=O)O)C(=O)N[C@@H](Cc4c[nH]c5ccccc45)C(=O)N[C@@H](CO)C(=O)N[C@@H]([C@@H](C)O)C(=O)N4CCC[C@H]4C(=O)N4C[C@H](O)C[C@H]4C(=O)N[C@@H](Cc4c[nH]c5ccccc45)C(=O)N[C@H](C(N)=O)CSCCC6=O)CCOCCOCCOCCn4cc(CCC(=O)NCCCC[C@H]5NC(=O)[C@H](CCC(=O)O)NC(=O)[C@@H]6CCCN6C(=O)[C@H](CC(C)(C)C)NC(=O)[C@@H](NC(C)=O)CSCCC(=O)N6CN7CN(C6)C(=O)CCSC[C@H](NC(=O)[C@H](Cc6ccc(O)cc6)NC(=O)[C@@H]6CCCN6C5=O)C(=O)N[C@@H](Cc5ccccc5)C(=O)N[C@@H](C)C(=O)N[C@@H](CC(N)=O)C(=O)N5CCC[C@H]5C(=O)N[C@@H](Cc5ccc(O)cc5)C(=O)N[C@@H](CCCC)C(=O)N[C@H](C(N)=O)CSCCC7=O)nn4)nn3)C(=O)N3CCC[C@H]3C(=O)N[C@@H](Cc3ccc(O)cc3)C(=O)N2)C(=O)CCSC[C@@H](C(N)=O)NC1=O,Nectin-4,binding,,SPR,Kd,0.0019 µM
O=C(N[C@H]1C=C[C@@]2(O)[C@H]3Cc4ccc(O)c5c4[C@@]2(CCN3CC2CC2)[C@H]1O5)c1c[nH]c2ncccc12,Oprm1,ligand displacement,,radioligand,Ki,0.00114 µM
CCCC[C@@H]1NC(=O)[C@H](Cc2ccc(O)cc2)NC(=O)[C@@H]2CCCN2C(=O)[C@H](CC(=O)O)NC(=O)[C@H](C)NC(=O)[C@H](Cc2ccccc2)NC(=O)[C@@H]2CSCCC(=O)N3CN(CN(C3)C(=O)CCSC[C@@H](C(=O)N[C@@H](CNC(=O)CCOCCOCCOCCOCCOCCn3cc(CCC(=O)N[C@H]4CSCCC(=O)N5CN6CN(C5)C(=O)CCSC[C@H](NC(=O)[C@@H](CC(=O)O)NC(=O)[C@H](Cc5cccc7ccccc57)NC(=O)[C@@H]5CCCN5C4=O)C(=O)N[C@@H](CCSC)C(=O)N[C@@H](CCCCNC(=N)N)C(=O)N[C@@H](CC(=O)O)C(=O)N[C@@H](Cc4c[nH]c5ccccc45)C(=O)N[C@@H](CO)C(=O)N[C@@H]([C@@H](C)O)C(=O)N4CCC[C@H]4C(=O)N4C[C@H](O)C[C@H]4C(=O)N[C@@H](Cc4c[nH]c5ccccc45)C(=O)N[C@H](C(N)=O)CSCCC6=O)nn3)C(N)=O)NC1=O)C(=O)CCSC[C@H](NC(C)=O)C(=O)N[C@@H](CC(C)(C)C)C(=O)N1CCC[C@H]1C(=O)N[C@@H](CCC(=O)O)C(=O)N[C@H](C)C(=O)N1CCC[C@H]1C(=O)N[C@@H](Cc1ccc(O)cc1)C(=O)N2,Nectin-4,binding,,SPR,Kd,0.0011 µM
CSc1nc2nc(C)c(Cc3cccc(C(F)(F)F)c3)c(C)n2n1,"Dihydroorotate dehydrogenase (quinone), mitochondrial (PFF0160c, Plasmodium falciparum, UniProt Q08210, E182D)",enzyme activity,inhibitor,absorbance,IC50,> 10 µM
COc1cc2c(cc1OC)C(=O)C(CC1CCN(Cc3ccccc3)CC1)C2 (stereo not shown),SIGMAR1,ligand displacement,,radioligand,Ki,0.0191 µM
COc1nc(NCC(C)C)nc(Oc2ccc(=O)n(Cc3ccccc3)n2)n1,PFF0160c,enzyme activity,inhibitor,absorbance,IC50,0.124 µM
CCCC[C@@H]1NC(=O)[C@H](Cc2ccc(O)cc2)NC(=O)[C@@H]2CCCN2C(=O)[C@H](CC(=O)O)NC(=O)[C@H](C)NC(=O)[C@H](Cc2ccccc2)NC(=O)[C@@H]2CSCCC(=O)N3CN(CN(C3)C(=O)CCSCCC(=O)N[C@@H](CC(C)(C)C)C(=O)N3CCC[C@H]3C(=O)N[C@@H](CCC(=O)O)C(=O)N[C@H](CCCCNC(=O)CCc3cn(CCOCCOCCOCCN(CCOCCOCCOCCC(=O)N[C@H]4CSCCC(=O)N5CN6CN(C5)C(=O)CCSC[C@H](NC(=O)[C@@H](CC(=O)O)NC(=O)[C@H](Cc5cccc7ccccc57)NC(=O)[C@@H]5CCCN5C4=O)C(=O)N[C@@H](CCSC)C(=O)N[C@@H](CCCCNC(=N)N)C(=O)N[C@@H](CC(=O)O)C(=O)N[C@@H](Cc4c[nH]c5ccccc45)C(=O)N[C@@H](CO)C(=O)N[C@@H]([C@@H](C)O)C(=O)N4CCC[C@H]4C(=O)N4C[C@H](O)C[C@H]4C(=O)N[C@@H](Cc4c[nH]c5ccccc45)C(=O)N[C@H](C(N)=O)CSCCC6=O)CCOCCOCCOCCn4cc(CCC(=O)NCCCC[C@H]5NC(=O)[C@H](CCC(=O)O)NC(=O)[C@@H]6CCCN6C(=O)[C@H](CC(C)(C)C)NC(=O)CCSCCC(=O)N6CN7CN(C6)C(=O)CCSC[C@H](NC(=O)[C@H](Cc6ccc(O)cc6)NC(=O)[C@@H]6CCCN6C5=O)C(=O)N[C@@H](Cc5ccccc5)C(=O)N[C@@H](C)C(=O)N[C@@H](CC(=O)O)C(=O)N5CCC[C@H]5C(=O)N[C@@H](Cc5ccc(O)cc5)C(=O)N[C@@H](CCCC)C(=O)NCCSCCC7=O)nn4)nn3)C(=O)N3CCC[C@H]3C(=O)N[C@@H](Cc3ccc(O)cc3)C(=O)N2)C(=O)CCSCCNC1=O,Nectin-4,binding,,SPR,Kd,0.004 µM
